Source: PubChem (Johns Hopkins Ion Channel Center)
Only some compounds are listed: those with a hit (about 3.7% of all), similar ones and a draw of the others.
KCNK9 inh = KCNK9 potassium channel inhibitors, primary screen, HEK293 cells, thallium flux; Potassium channel subfamily K member 9 (Homo sapiens), Q9NPC2; FluxOR thallium flux fluorescence; stronger effect = lower value; B-score at 10 µM; hit rate 1.2% among 310,000; AID 488922, 2010;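 active = ratio B-score over 3 SD below the library mean, with starting fluorescence within 5 SD of its mean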;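 note: negative B-score means less thallium flux so channel inhibition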
KCNQ1 act = potentiators or activators of KCNQ1 channel, primary screen, cell-based, thallium flux, high-throughput. hit rate 0.35% among 310,000. B-score at 10 µM. CHO-K1 KCNQ1, thallium flux FluxOR fluorescence; stronger effect = higher value. Potassium voltage-gated channel subfamily KQT member 1 (Homo sapiens), P51787. AID 2648, 2010;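 active = fluorescence ratio B-score, a plate-corrected score, at least three library SD, with initial intensity B-score within 5 SD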
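Test system: CHO-K1 cells stably expressing KCNQ1 / Medium: assay buffer / Also added: depolarizing K+/Tl+ stimulus, K2SO4 and Tl2SO4 each 12.5 mM in 5x stock / Incubation: 90 min dye loading and 20 min compound exposure, both at room temperature / Signal: thallium influx via FluxOR fluorescence, kinetic imaging / Evaluation: B score of baseline-normalized fluorescence ratio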
KCNQ1 inh = inhibitors of human KCNQ1 channel, primary screen, cell-based, thallium flux, high-throughput. CHO-K1 KCNQ1, FluxOR thallium flux fluorescence; stronger effect = higher value. Potassium voltage-gated channel subfamily KQT member 1 (Homo sapiens), P51787. B-score at 10 µM. AID 2642, 2010. hit rate 1.3% among 310,000;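 active = compounds whose thallium flux B-score, printed positive for inhibition, exceeds three library SD while starting fluorescence stays within three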;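 note: channel opened by potassium depolarization with thallium stimulus after 20 min compound exposure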
Kir21 block = inhibitors of mouse Kir2.1 inward-rectifier potassium channel; B-score at 10 µM; HEK293-Kir2.1, FluxOR thallium flux fluorescence; stronger effect = lower value; AID 1672, 2009; hit rate 0.85% among 310,000;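 active = fluorescence ratio B-score at or below minus 3 SD of library scores, with starting-brightness B-score within 2 SD, cut at about -4.2 in these data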;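 note: channel flux triggered by added potassium and thallium sulfate stimulus; B-score of peak minus minimum fluorescence over baseline after thallium stimulus; more negative B-score means stronger Kir2.1 block with less thallium influx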
Target sequence (P35561 whole entry, looked up): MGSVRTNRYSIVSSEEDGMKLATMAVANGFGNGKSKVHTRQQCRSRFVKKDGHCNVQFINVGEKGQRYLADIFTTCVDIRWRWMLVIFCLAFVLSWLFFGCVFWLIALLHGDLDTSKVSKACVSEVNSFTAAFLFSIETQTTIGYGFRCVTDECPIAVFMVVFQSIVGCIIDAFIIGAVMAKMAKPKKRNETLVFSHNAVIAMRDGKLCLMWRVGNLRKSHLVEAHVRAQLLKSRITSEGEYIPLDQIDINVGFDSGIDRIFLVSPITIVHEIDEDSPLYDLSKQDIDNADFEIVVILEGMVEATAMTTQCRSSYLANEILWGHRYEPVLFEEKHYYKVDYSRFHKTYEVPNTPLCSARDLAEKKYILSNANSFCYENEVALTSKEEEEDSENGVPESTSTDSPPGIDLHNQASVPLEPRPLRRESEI
KCNK3 block = human KCNK3 channel inhibitors, primary screen, CHO cells, FluxOR thallium flux, B-score | Potassium channel subfamily K member 3 (Homo sapiens), O14649 | FluxOR fluorescence; stronger effect = lower value | B-score at 10 µM | hit rate 0.84% among 340,000 | AID 602410, 2012;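 active = B-score under library mean minus 4 SD, starting fluorescence ratio at most library mean plus 5 SD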;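 note: more negative B-score means stronger inhibition of thallium flux through KCNK3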
Target sequence (O14649 whole entry, looked up): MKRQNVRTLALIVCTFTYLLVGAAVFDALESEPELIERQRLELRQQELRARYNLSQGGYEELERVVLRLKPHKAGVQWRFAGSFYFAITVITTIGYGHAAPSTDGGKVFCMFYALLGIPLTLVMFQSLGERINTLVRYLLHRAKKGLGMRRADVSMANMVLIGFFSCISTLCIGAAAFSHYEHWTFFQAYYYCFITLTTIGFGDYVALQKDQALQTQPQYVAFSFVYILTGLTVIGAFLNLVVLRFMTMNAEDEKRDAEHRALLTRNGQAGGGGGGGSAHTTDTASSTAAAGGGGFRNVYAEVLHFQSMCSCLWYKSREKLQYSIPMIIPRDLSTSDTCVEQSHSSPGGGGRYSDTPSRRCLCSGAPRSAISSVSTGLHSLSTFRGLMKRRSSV
hERG protect = hERG rescue from dofetilide block, primary screen, cell-based, CHO-hERG, FluxOR thallium flux, dofetilide IC70 | Voltage-gated inwardly rectifying potassium channel KCNH2 (Homo sapiens), Q12809 | dofetilide IC70 present | activation (rescue from dofetilide block), less the hit threshold, % at 10 µM | hit rate 0.51% among 310,000;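 active = activation above the mean of controls blocked by dofetilide plus 5 SD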;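 note: thallium influx through hERG after potassium depolarization seen as dye fluorescence rise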
KCNQ1 block val = KCNQ1 potassium channel inhibitors, confirmation, cell-based, Tl flux, duplicate; shares compounds with KCNQ1 inh; KCNQ1 cell line, FluxOR thallium flux fluorescence; inhibition, % at 10 µM; hit rate 93% among 1,600; AID 588353, 2011;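 active = primary screen active, with duplicate mean exceeding buffer control mean plus 3 SD of buffer wells, cut at about 28% in these data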
CHO KCNQ1 ctr = thallium flux effects in parental CHO cells, counter-screen for KCNQ1 inhibitor project, cell-based, Tl flux. parental CHO-K1, FluxOR thallium flux fluorescence ratio; stronger effect = lower value; zero means no signal rise above baseline. AID 588366, 2011. fluorescence ratio (Tl flux) at 10 µM. shares compounds with KCNQ1 inh. hit rate 21% among 1,600;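 active = mean of duplicate thallium-flux fluorescence ratios in parental host cells more than 5 SD below the buffer control mean, cut at about 0.38 in these data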;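 note: ratio is peak minus minimum fluorescence divided by baseline fluorescence; actives read low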
KCNQ1 APC inh = KCNQ1 channel inhibitors, confirmation, orthogonal assay, cell-based, automated electrophysiology; calls only at 10 µM; AID 624120, 2012; KCNQ1-CHO cells, automated patch clamp current; shares compounds with KCNQ1 inh; hit rate 20% among 490;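 active = KCNQ1 current drop exceeding 3 SD of negative control wells, seen in both duplicate runs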;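 note: steady state current during a 2 s step from -80 to +40 mV; negative values mean current inhibition and positive values mean potentiation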
KCNQ2 inh = KCNQ2 channel inhibition, selectivity assay for KCNQ1 inhibitor project, cell-based; shares compounds with KCNQ1 inh; KCNQ2 cells, FluxOR thallium flux fluorescence; inhibition, % at 10 µM; hit rate 71% among 1,600; AID 651746, 2012;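 active = mean percent inhibition of the KCNQ2 thallium signal more than 5 SD above the buffer-only control wells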;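 note: KCNQ2 expressed in CHO cells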
KCNQ1-KCNE1 inh = KCNQ1/KCNE1 channel inhibition, selectivity assay for KCNQ1 inhibitor project, CHO-K1 cells, thallium flux, FluxOR; hit rate 77% among 1,600; FluxOR thallium flux fluorescence; shares compounds with KCNQ1 inh; inhibition, % at 10 µM; AID 652147, 2013;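 active = mean percent inhibition of duplicate wells above the buffer-only control mean plus 3 SD of those controls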
KCNK9 inh conf = KCNK9 potassium channel inhibitors, confirmation, HEK293 cells, thallium flux, duplicate; shares compounds with KCNK9 inh; FluxOR thallium flux fluorescence; inhibition, % at 10 µM; hit rate 43% among 4,900; AID 492992, 2010;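 active = thallium signal inhibited by more than 5 SD of the compound-free buffer control wells, on both duplicate plates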
Kir2-1 spec = mouse Kir2.1 channel inhibition, confirmation, selectivity assay for KCNK9 modulator project, cell-based, HEK293, thallium flux | hit rate 4% among 4,900 | inhibition, % at 10 µM | Kir2.1 cells, FluxOR thallium flux fluorescence | shares compounds with KCNK9 inh;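 active = thallium signal drop more than 5 SD beyond the mean of the no-compound control wells, seen in both duplicate plates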;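 note: signal is fluorescence rise after thallium addition divided by baseline fluorescence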
KCNK9 uninduced = thallium flux in non-induced HEK293 cells, confirmation, counter-screen for KCNK9 inhibitor project, cell-based, second counter screen, non-induced KCNK9-HEK293; hit rate 40% among 4,900; AID 492997, 2010; shares compounds with KCNK9 inh; FluxOR thallium flux; inhibition, % at 10 µM;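 active = thallium signal drop beyond 5 SD of the untreated control mean, on both duplicate plates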
KCNK3 confirm = retest of human KCNK3 channel inhibitors, confirmation, CHO cells, FluxOR thallium flux, triplicate. shares compounds with KCNK3 block. FluxOR fluorescence; 0% buffer, 100% carvedilol maximal block. ratio percent of control, % at 10 µM. hit rate 99% among 2,400. AID 651638, 2012;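 active = ratio percent of control, averaged over triplicates, above buffer control mean plus 5 SD, cut at about 64% in these data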;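 note: ratio is the fluorescence rise from min to max over baseline after thallium stimulus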
KCNK3 uninduced = thallium flux inhibition in non-induced cells, primary screen, counter-screen for KCNK3 inhibitor project, cell-based, non-induced KCNK3 line, FluxOR thallium, triplicate. shares compounds with KCNK3 block. non-induced KCNK3 parental cells; stronger effect = lower value. thallium flux ratio (lower = more inhibition) at 10 µM. hit rate 40% among 2,400;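 active = thallium flux ratio, averaged over three wells, more than 5 SD below the buffer control mean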;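 note: host cells are CHO cells without KCNK3 induction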
Of the large screens only hits and unclear results are named; the others gave an inactive call (follow-up assays come after a bar, where shown).

CC(C)(C)n1nnnc1C(c1ccc(Cl)cc1)N1CCCc2ccccc21 (stereo unspecified)	KCNK9 inh -11, KCNQ1 inh 6 | KCNQ1 block val 82 | CHO KCNQ1 ctr inactive | KCNQ2 inh 88% | KCNQ1-KCNE1 inh 85% | KCNK9 inh conf 56% | Kir2-1 spec inactive | KCNK9 uninduced 42% | KCNK3 confirm 131 | KCNK3 uninduced 0.13
CCC(C(=O)Nc1cccc(C(F)(F)F)c1)c1ccccc1 (stereo unspecified)	KCNK9 inh -10, KCNQ1 inh 11, KCNK3 block -9.4 | KCNQ1 block val 104 | CHO KCNQ1 ctr inactive | KCNQ1 APC inh active | KCNQ2 inh 72% | KCNQ1-KCNE1 inh 116% | KCNK9 inh conf 64% | Kir2-1 spec inactive | KCNK9 uninduced 44% | KCNK3 confirm 128 | KCNK3 uninduced 0.13
CCN(CC)S(=O)(=O)c1cc(NC(=O)C2CCN(c3ncnc4sc(C)c(C)c34)CC2)ccc1Cl	KCNQ1 inh 6, KCNK3 block -9.6 | KCNQ1 block val 58 | CHO KCNQ1 ctr inactive | KCNQ2 inh 72% | KCNQ1-KCNE1 inh 95% | KCNK3 confirm 102 | KCNK3 uninduced 0.16
CCN(CC)c1ccc(/C=N/N2CCN(Cc3ccc(C)cc3C)CC2)c(O)c1	none | KCNK9 inh conf inactive | Kir2-1 spec inactive | KCNK9 uninduced inactive
O=C(Nc1cccnc1)c1cc(-c2ccc(Br)cc2)nc2ccccc12	KCNK9 inh -9.7, KCNQ1 inh 8, KCNK3 block -15 | KCNQ1 block val 142 | CHO KCNQ1 ctr 0.25 | KCNQ2 inh 139% | KCNQ1-KCNE1 inh active | KCNK9 inh conf 33% | Kir2-1 spec inactive | KCNK9 uninduced inactive | KCNK3 confirm 143 | KCNK3 uninduced inactive
c1ccc(OCc2noc(CN3CCC(C4CCCCC4)C3)n2)cc1 (stereo unspecified)	none | KCNK9 inh conf inactive | Kir2-1 spec inactive | KCNK9 uninduced inactive
O=C(Oc1cccc(Nc2ncnc3ccccc23)c1)c1ccccc1Cl	KCNK9 inh -9, KCNQ1 inh 12, KCNK3 block -9.6 | KCNQ1 block val 140 | CHO KCNQ1 ctr 0.31 | KCNQ2 inh 131% | KCNQ1-KCNE1 inh active | KCNK9 inh conf 52% | Kir2-1 spec 42% | KCNK9 uninduced 44% | KCNK3 confirm 139 | KCNK3 uninduced inactive
CC1=Nc2ccccc2/C1=C/c1sc(=S)n(-c2cccc(C(=O)O)c2)c1O	KCNQ1 inh 15, KCNK3 block -11 | KCNQ1 block val 106 | CHO KCNQ1 ctr 0.34 | KCNQ2 inh inactive | KCNQ1-KCNE1 inh inactive | KCNK3 confirm 145 | KCNK3 uninduced 0.11
CCOc1ccc(-n2cc(-c3ccccc3)c3c(=O)[nH]cnc32)cc1	none
O=C1COc2ccc(C(=O)COc3ccc([N+](=O)[O-])cc3)cc2N1	none
CCN(CC)c1ccc(/C=C/C(=O)c2cccnc2)cc1	none
CCCC1(CCC)NC(=O)N(CC(=O)Nc2ccc(Cl)c(S(=O)(=O)N3CCOCC3)c2)C1=O	none (no result: KCNK9 inh, KCNQ1 act, KCNQ1 inh, Kir21 block, hERG protect)
Cc1sc2ncnc(N3CCC(C(=O)Nc4cc(Cl)ccc4Cl)CC3)c2c1C	KCNQ1 inh 11, KCNK3 block -10 | KCNQ1 block val 71 | CHO KCNQ1 ctr inactive | KCNQ2 inh 123% | KCNQ1-KCNE1 inh 99% | KCNK3 confirm 127 | KCNK3 uninduced 0.13
CCN(CC)c1ccc(/C=N/N2CCOCC2)c(O)c1	none
CCOC(=O)c1cc2c(ccn2C)n1Cc1ccc(Cl)cc1	KCNK9 inh -11, KCNQ1 inh 6, KCNK3 block -9.7 | KCNQ1 block val 110 | CHO KCNQ1 ctr 0.37 | KCNQ2 inh 68% | KCNQ1-KCNE1 inh 116% | KCNK9 inh conf 42% | Kir2-1 spec inactive | KCNK9 uninduced 37% | KCNK3 confirm 136 | KCNK3 uninduced 0.13
Cc1cc(C)c(S(=O)(=O)c2cccc(Br)c2C)c(Cl)n1	none
